Measurements taken from ChEMBL document CHEMBL5543129, “Peptide Inhibitor Targeting the Extraterminal Domain in BRD4 Potently Suppresses Breast Cancer Both In Vitro and In Vivo” (J Med Chem, 2024).
Square brackets hold non-standard residues; d marks the D form. Peptide text beside a SMILES is read from it. Hyp = O=C(O)[C@@H]1C[C@@H](O)CN1; Ahx = NCCCCCC(=O)O

Assays:
BT-549 = experiment: Cytotoxicity against human BT-549 cells incubated for 1 week by CellTiter 96 Aqueous One Solution based assay; assay type: functional, cell-based; details: BT-549, 168 h
How it was run: (§1)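 Cells grown in RPMI-1640 (T47D, BT549) or DMEM (MDA-MB-231) with 10% FBS, 37 °C, 5% CO2. Seeded 2 × 10^3/well, exposed to a gradient concentration of peptide for 1 week. MTS-type reagent added 20 μL per 100 μL medium, 1 h at 37 °C, absorbance read at 490 nm. EC50 derived from the concentration–response curve.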

T47D = experiment: Cytotoxicity against human T47D cells incubated for 1 week by CellTiter 96 Aqueous One Solution based assay; assay type: functional, cell-based; details: 168 h; how it was run: as §1
MDA-MB-231 = experiment: Cytotoxicity against human MDA-MB-231 cells incubated for 1 week by CellTiter 96 Aqueous One Solution based assay; assay type: functional, cell-based; details: MDA-MB-231, 168 h; how it was run: as §1
MCF7 = experiment: Inhibition of His-tagged BRD4 ET domain to Flag-tagged JMJD6 (unknown origin) protein-protein interaction in human MCF7 cells assessed as fold decrease in His-tagged BRD4 ET level at 10 uM incubated for 12 hrs by immunoblotting assay (reference value: […]); assay type: cell-based
[1] = molecular target: T1, von Hippel-Lindau disease tumor suppressor/Bromodomain-containing protein 4 (Homo sapiens) (UniProt O60885+P40337); experiment: PROTAC activity at VHL/His-tagged BDR4 ET domain (471 to 730 residues) (unknown origin) transfected in MCF7 cells assessed as degradation by measuring fold change in remaining BRD4 level at 5 uM incubated for 24 hrs by immunoblotting analysis (reference value: […]); assay type: cell-based
[2] = molecular target: T1, von Hippel-Lindau disease tumor suppressor/Bromodomain-containing protein 4 (Homo sapiens); experiment: PROTAC activity at VHL/His-tagged BDR4 ET domain (471 to 730 residues) (unknown origin) transfected in MCF7 cells assessed as degradation by measuring fold change in remaining BRD4 level at 10 uM incubated for 12 hrs by immunoblotting analysis (reference value: […]); assay type: cell-based
[3] = molecular target: T1, von Hippel-Lindau disease tumor suppressor/Bromodomain-containing protein 4 (Homo sapiens); experiment: PROTAC activity at VHL/His-tagged BDR4 ET domain (471 to 730 residues) (unknown origin) transfected in MCF7 cells assessed as degradation by measuring fold change in remaining BRD4 level at 10 uM incubated for 24 hrs by immunoblotting analysis (reference value: […]); assay type: cell-based
[4] = molecular target: T1, von Hippel-Lindau disease tumor suppressor/Bromodomain-containing protein 4 (Homo sapiens); experiment: PROTAC activity at VHL/His-tagged BDR4 ET domain (601 to 683 residues) (unknown origin) transfected in MCF7 cells assessed as degradation by measuring fold change in remaining BRD4 level at 20 uM incubated for 24 hrs by immunoblotting analysis (reference value: […]); assay type: cell-based
[5] = molecular target: T1, von Hippel-Lindau disease tumor suppressor/Bromodomain-containing protein 4 (Homo sapiens); experiment: PROTAC activity at VHL/BDR4 ET domain in human MCF7 cells assessed as degradation by measuring fold change in remaining BRD4 level at 2.5 uM incubated for 24 hrs by immunoblotting analysis (reference value: […]); assay type: cell-based
[6] = molecular target: T1, von Hippel-Lindau disease tumor suppressor/Bromodomain-containing protein 4 (Homo sapiens); experiment: PROTAC activity at VHL/BDR4 ET domain in human MCF7 cells assessed as degradation by measuring fold change in remaining BRD4 level at 10 uM incubated for 24 hrs in presence of TAT-PiET by immunoblotting analysis relative to TAT/TAT-PROTAC; assay type: cell-based
How it was run: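 MCF7 cells are treated with PROTAC peptide (dose series, or 10 μM over a time course, or 10 μM with or without MG132 10 μM) for up to 24 h. Comparators are TAT, TAT-PiET, or TAT-PROTAC at 10 μM. BRD4 is measured by immunoblot, normalised to β-actin; three repeats.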

[7] = molecular target: T1, von Hippel-Lindau disease tumor suppressor/Bromodomain-containing protein 4 (Homo sapiens); experiment: PROTAC activity at VHL/His-tagged BDR4 ET domain (1 to 470 residues) (unknown origin) transfected in MCF7 cells assessed as degradation by measuring fold change in remaining BRD4 level at 10 uM incubated for 24 hrs by immunoblotting analysis (reference value: […]); assay type: cell-based
[8] = molecular target: T2, von Hippel-Lindau disease tumor suppressor/Bifunctional arginine demethylase and lysyl-hydroxylase JMJD6 (Homo sapiens) (UniProt P40337+Q6NYC1); experiment: PROTAC activity at VHL/JMJD6 in human MCF7 cells assessed as degradation by measuring fold change in remaining JMJD6 level at 10 uM incubated for 24 hrs in presence of TAT-PiET by immunoblotting analysis relative to TAT/TAT-PROTAC; assay type: cell-based
How it was run: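 MCF7 cells were left untreated or given TAT, TAT-PROTAC, TAT-PiET or the PROTAC peptide (each 10 μM) for 24 h. Lysates were immunoblotted with β-actin for loading. Three repeats, quantified in the Supporting Table.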

[9] = molecular target: T1, von Hippel-Lindau disease tumor suppressor/Bromodomain-containing protein 4 (Homo sapiens); experiment: PROTAC activity at VHL/His-tagged BDR4 ET domain (1047 to 1362 residues) (unknown origin) transfected in MCF7 cells assessed as degradation by measuring fold change in remaining BRD4 level at 5 uM incubated for 24 hrs by immunoblotting analysis (reference value: […]); assay type: cell-based
[10] = molecular target: T1, von Hippel-Lindau disease tumor suppressor/Bromodomain-containing protein 4 (Homo sapiens); experiment: PROTAC activity at VHL/His-tagged BDR4 ET domain (1 to 470 residues) (unknown origin) transfected in MCF7 cells assessed as degradation by measuring fold change in remaining BRD4 level at 5 uM incubated for 24 hrs by immunoblotting analysis (reference value: […]); assay type: cell-based
[11] = molecular target: T2, von Hippel-Lindau disease tumor suppressor/Bifunctional arginine demethylase and lysyl-hydroxylase JMJD6 (Homo sapiens); experiment: Protac activity at VHL/JMJD6 in human MCF7 cells assessed as degradation by measuring fold change in remaining JMJD6 level at 10 uM incubated for 6 hrs by immunoblotting analysis (reference value: […]); assay type: cell-based
[12] = molecular target: T1, von Hippel-Lindau disease tumor suppressor/Bromodomain-containing protein 4 (Homo sapiens); experiment: PROTAC activity at VHL/His-tagged BDR4 ET domain (601 to 683 residues) (unknown origin) transfected in MCF7 cells assessed as degradation by measuring fold change in remaining BRD4 level at 10 uM incubated for 24 hrs by immunoblotting analysis (reference value: […]); assay type: cell-based
[13] = molecular target: T1, von Hippel-Lindau disease tumor suppressor/Bromodomain-containing protein 4 (Homo sapiens); experiment: PROTAC activity at VHL/His-tagged BDR4 ET domain (1047 to 1362 residues) (unknown origin) transfected in MCF7 cells assessed as degradation by measuring fold change in remaining BRD4 level at 10 uM incubated for 12 hrs by immunoblotting analysis (reference value: […]); assay type: cell-based
[14] = molecular target: T1, von Hippel-Lindau disease tumor suppressor/Bromodomain-containing protein 4 (Homo sapiens); experiment: PROTAC activity at VHL/His-tagged BDR4 ET domain (601 to 683 residues) (unknown origin) transfected in MCF7 cells assessed as degradation by measuring fold change in remaining BRD4 level at 5 uM incubated for 24 hrs by immunoblotting analysis (reference value: […]); assay type: cell-based
[15] = molecular target: T1, von Hippel-Lindau disease tumor suppressor/Bromodomain-containing protein 4 (Homo sapiens); experiment: PROTAC activity at VHL/BDR4 ET domain in human MCF7 cells assessed as degradation by measuring fold change in remaining BRD4 level at 10 uM incubated for 24 hrs in presence of MG132 by immunoblotting analysis (reference value: […]); assay type: cell-based
[16] = molecular target: T2, von Hippel-Lindau disease tumor suppressor/Bifunctional arginine demethylase and lysyl-hydroxylase JMJD6 (Homo sapiens); experiment: Protac activity at VHL/JMJD6 in human MCF7 cells assessed as degradation by measuring fold change in remaining JMJD6 level at 10 uM incubated for 24 hrs in presence of MG132 by immunoblotting analysis (reference value: […]); assay type: cell-based
[17] = molecular target: T2, von Hippel-Lindau disease tumor suppressor/Bifunctional arginine demethylase and lysyl-hydroxylase JMJD6 (Homo sapiens); experiment: Protac activity at VHL/JMJD6 in human MCF7 cells assessed as degradation by measuring fold change in remaining JMJD6 level at 2.5 uM incubated for 24 hrs by immunoblotting analysis (reference value: […]); assay type: cell-based

Which EC50 (BT-549) does the source give for H-YGRKKRRQRRRRNQKFKCGE-OH here?
The EC50 was 32.3 µM.

And the EC50 (T47D)?
The EC50 was 13.3 µM.

What about the EC50 (MDA-MB-231) of the same compound?
The EC50 was 4.68 µM.

What about the fold change (FC) (MCF7) of the same compound?
The fold change (FC) was 0.49.

Which results are given for CC[C@H](C)[C@H](NC(=O)[C@H](Cc1ccc(O)cc1)NC(=O)[C@@H]1C[C@@H](O)CN1C(=O)[C@H](C)NC(=O)[C@@H](NC(=O)CCCCCNC(=O)[C@H](CCC(=O)O)NC(=O)CNC(=O)[C@H](CS)NC(=O)[C@H](CCCCN)NC(=O)[C@H](Cc1ccccc1)NC(=O)[C@H](CCCCN)NC(=O)[C@H](CCC(N)=O)NC(=O)[C@H](CC(N)=O)NC(=O)[C@H](CCCNC(=N)N)NC(=O)[C@H](CCCNC(=N)N)NC(=O)[C@H](CCCNC(=N)N)NC(=O)[C@H](CCCNC(=N)N)NC(=O)[C@H](CCC(N)=O)NC(=O)[C@H](CCCNC(=N)N)NC(=O)[C@H](CCCNC(=N)N)NC(=O)[C@H](CCCCN)NC(=O)[C@H](CCCCN)NC(=O)[C@H](CCCNC(=N)N)NC(=O)CNC(=O)[C@@H](N)Cc1ccc(O)cc1)[C@@H](C)CC)C(=O)O (H-YGRKKRRQRRRRNQKFKCGE[Ahx]IA[Hyp]YI-OH)?
fold change (FC) [1]: 0.8; fold change (FC) [2]: 0.9; fold change (FC) [3]: 0.68; fold change (FC) [4]: 0.37; fold change (FC) [5]: 0.92; fold change (FC) [6]: 0.84; fold change (FC) [7]: 1.11; fold change (FC) [8]: 0.84; fold change (FC) [9]: 1.09; fold change (FC) [10]: 1.09; fold change (FC) [11]: 0.89; fold change (FC) [12]: 0.47; fold change (FC) [13]: 1.11; fold change (FC) [14]: 0.72; fold change (FC) [15]: 0.96; fold change (FC) [16]: 0.88; fold change (FC) [17]: 0.91
